Measurements as given in ChEMBL document CHEMBL1828531, “Pyrazol-3-propanoic acid derivatives as novel inhibitors of leukotriene biosynthesis in human neutrophils” (Eur J Med Chem, 2011).

Legend:
[1] = target: Prostaglandin G/H synthase 1 (Homo sapiens, UniProt P23219); experiment: Inhibition of COX1-mediated 12-HHT production in human platelet assessed as residual activity at 10 uM after 5 mins by HPLC analysis
Method in brief: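 Washed human platelets, 10^8/mL in PBS with 1 mM CaCl2, preincubated with compound 4 min at 4 °C then 1 min at 37 °C. 5 µM AA added for 5 min at 37 °C. Methanol/HCl stop, PGB1 added, 12-HHT by HPLC. Residual activity at 10 µM. IC50 by interpolation from 4–5 concentrations.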

[2] = target: T1, Polyunsaturated fatty acid lipoxygenase ALOX12 (Homo sapiens) (UniProt P18054); experiment: Inhibition of 12-Lipoxygenase-mediated 12-HETE in human neutrophil assessed as residual activity at 30 uM after 15 mins by HPLC analysis
T1 sequence (whole entry): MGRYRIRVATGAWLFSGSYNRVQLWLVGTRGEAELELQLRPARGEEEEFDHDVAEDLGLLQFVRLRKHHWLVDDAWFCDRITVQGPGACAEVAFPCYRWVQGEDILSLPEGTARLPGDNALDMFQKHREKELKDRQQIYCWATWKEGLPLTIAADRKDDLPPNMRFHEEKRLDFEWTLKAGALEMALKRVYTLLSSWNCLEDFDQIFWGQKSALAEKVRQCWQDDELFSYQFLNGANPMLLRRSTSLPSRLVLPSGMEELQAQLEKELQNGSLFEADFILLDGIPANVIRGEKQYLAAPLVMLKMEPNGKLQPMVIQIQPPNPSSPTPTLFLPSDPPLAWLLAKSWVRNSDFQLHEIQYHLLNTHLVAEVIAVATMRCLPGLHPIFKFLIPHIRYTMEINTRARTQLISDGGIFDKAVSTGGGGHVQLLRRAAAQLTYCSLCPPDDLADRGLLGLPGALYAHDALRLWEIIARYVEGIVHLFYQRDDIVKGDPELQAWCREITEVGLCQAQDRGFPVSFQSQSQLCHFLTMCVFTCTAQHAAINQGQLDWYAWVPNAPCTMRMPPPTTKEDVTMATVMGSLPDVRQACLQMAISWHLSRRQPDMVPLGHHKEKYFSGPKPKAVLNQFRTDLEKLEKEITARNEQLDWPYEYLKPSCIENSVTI
Method in brief: (§1)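 Freshly isolated human blood neutrophils, 5 × 10^6/mL in PBS pH 7.4 with 1 mg/mL glucose and 1 mM CaCl2, preincubated with compound 15 min at RT. Stimulated with 2.5 µM A23187 plus 20 µM AA for 10 min at 37 °C. Stopped with methanol/HCl, PGB1 internal standard. 12-HETE or 15-HETE measured by HPLC. Residual activity tested at 30 µM.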

[3] = target: T2, Prostaglandin G/H synthase 2 (Homo sapiens, UniProt P35354); experiment: Inhibition of COX2-mediated 6-keto PGF1alpha production in IL1-beta stimulated human A549 cells after 10 mins by EIA; format: cell-based
T2 sequence (P35354 whole entry): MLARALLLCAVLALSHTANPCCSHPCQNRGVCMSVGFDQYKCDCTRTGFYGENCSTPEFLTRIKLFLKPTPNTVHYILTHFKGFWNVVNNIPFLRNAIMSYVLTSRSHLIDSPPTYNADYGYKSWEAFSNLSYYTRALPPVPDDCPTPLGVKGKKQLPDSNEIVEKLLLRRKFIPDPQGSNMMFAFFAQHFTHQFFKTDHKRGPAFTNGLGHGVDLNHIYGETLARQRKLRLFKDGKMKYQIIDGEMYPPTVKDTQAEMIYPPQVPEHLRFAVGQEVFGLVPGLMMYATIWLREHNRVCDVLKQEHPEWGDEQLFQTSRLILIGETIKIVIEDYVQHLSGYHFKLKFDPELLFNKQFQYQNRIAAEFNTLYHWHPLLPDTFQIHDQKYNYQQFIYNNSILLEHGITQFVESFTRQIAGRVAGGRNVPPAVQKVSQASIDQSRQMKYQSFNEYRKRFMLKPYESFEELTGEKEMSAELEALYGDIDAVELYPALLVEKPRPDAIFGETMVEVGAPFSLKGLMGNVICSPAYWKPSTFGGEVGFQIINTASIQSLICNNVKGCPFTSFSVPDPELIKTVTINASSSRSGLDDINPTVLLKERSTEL
Method in brief: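 A549 cells stimulated with IL-1β (1 ng/ml) 72 h in DMEM with 2% FCS, trypsinized and washed. 10^6 cells/mL PBS with 1 mM CaCl2 preincubated with compound 10 min at 37 °C. 3 µM AA added for 15 min at 37 °C, stopped on ice. 6-keto PGF1α in supernatant measured by EIA.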

[4] = target: T3, Polyunsaturated fatty acid lipoxygenase ALOX15 (Homo sapiens, UniProt P16050); experiment: Inhibition of 15-Lipoxygenase-mediated 15-HETE in human neutrophil after 15 mins by HPLC analysis; method in brief: as §1
T3 sequence (P16050 whole entry): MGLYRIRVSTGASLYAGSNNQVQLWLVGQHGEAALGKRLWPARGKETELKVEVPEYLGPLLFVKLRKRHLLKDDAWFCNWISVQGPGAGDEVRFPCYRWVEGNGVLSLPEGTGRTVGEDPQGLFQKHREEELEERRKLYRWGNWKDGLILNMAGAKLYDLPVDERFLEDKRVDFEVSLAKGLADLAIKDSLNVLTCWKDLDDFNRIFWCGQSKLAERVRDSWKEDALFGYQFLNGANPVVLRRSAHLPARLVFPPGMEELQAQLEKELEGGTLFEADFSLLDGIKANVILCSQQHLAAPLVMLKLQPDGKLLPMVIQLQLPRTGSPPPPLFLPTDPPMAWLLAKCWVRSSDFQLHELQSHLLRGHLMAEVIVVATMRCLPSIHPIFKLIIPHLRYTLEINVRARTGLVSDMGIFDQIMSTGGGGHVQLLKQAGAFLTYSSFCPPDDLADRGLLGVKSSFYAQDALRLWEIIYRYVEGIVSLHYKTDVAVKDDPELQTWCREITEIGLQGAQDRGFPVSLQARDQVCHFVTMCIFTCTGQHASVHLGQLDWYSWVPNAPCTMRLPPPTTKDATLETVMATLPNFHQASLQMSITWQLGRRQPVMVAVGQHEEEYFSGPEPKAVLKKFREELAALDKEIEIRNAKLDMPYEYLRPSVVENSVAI

Chain of Prostaglandin G/H synthase 1 (P23219 whole entry): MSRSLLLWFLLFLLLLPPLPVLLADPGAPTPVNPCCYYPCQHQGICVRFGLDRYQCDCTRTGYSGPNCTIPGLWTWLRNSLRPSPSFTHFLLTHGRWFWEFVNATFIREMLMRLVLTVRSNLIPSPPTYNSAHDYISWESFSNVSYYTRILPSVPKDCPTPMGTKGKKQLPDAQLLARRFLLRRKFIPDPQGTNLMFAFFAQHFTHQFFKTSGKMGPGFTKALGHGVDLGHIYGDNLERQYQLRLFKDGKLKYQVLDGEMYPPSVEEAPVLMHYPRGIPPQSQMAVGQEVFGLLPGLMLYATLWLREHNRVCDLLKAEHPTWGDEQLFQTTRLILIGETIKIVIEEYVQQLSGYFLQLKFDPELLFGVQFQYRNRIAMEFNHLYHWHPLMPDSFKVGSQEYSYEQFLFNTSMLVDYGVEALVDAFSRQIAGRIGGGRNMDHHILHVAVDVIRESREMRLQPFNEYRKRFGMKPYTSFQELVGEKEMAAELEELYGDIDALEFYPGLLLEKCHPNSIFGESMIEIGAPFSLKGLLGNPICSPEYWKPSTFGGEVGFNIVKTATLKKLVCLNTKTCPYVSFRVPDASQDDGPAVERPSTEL

Compound	Activity [1] [%]	Activity [2] [%]	IC50 [3] [µM]	IC50 [4] [µM]
Cc1ccc(-c2cc(CCC(=O)Oc3ccc(C(C)C)cc3)nn2-c2ccccc2)cc1	10.6	67.2	> 10	> 10
Cc1ccc(-c2cc(CCC(=O)Oc3ccc(C(C)C)cc3)nn2-c2ccc(Cl)nn2)cc1	51.1	77.1	> 10	–
Cc1ccc(-c2cc(CCC(=O)N3CCN(Cc4ccc(C(C)(C)C)cc4)CC3)nn2-c2ccc3ccccc3n2)cc1	8.2	111	> 10	> 10
CCOC(=O)C1CCN(C(=O)CCc2cc(-c3ccc(C)cc3)n(-c3ccc4ccccc4n3)n2)CC1	15.9	91.9	> 10	> 10
CCOC(=O)C1CCN(C(=O)CCc2cc(-c3ccc(C(F)(F)F)cc3)n(-c3ccc(Cl)nn3)n2)CC1	102	90.4	> 10	> 10
Cc1ccc(-c2cc(CCC(=O)N3CCN(Cc4ccc(C(C)(C)C)cc4)CC3)nn2-c2ccccc2)cc1	21	118	> 10	> 10
Cc1ccc(-c2cc(CCC(=O)Oc3ccc(C(C)C)cc3)nn2-c2ccc3ccccc3n2)cc1	–	67.8	> 10	> 10
CC(C)(C)c1ccc(CN2CCN(C(=O)CCc3cc(-c4ccc(F)cc4)n(-c4ccc(Cl)nn4)n3)CC2)cc1	82.9	103	> 10	> 10
CCOC(=O)C1CCN(C(=O)CCc2cc(-c3ccc(C)cc3)n(-c3ccccc3)n2)CC1	57.1	98	> 10	> 10
